Only some compounds are listed: those with a hit (about 2.3% of all), similar ones and a draw of the others.
TAAR1 antag: antagonists of human TAAR1. CHO RD-HGA16 TAAR1, Fluo-8 calcium fluorescence, antagonist. inhibition, % at 3 µM. hit rate 1.5% among 360,000. AID 624466;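 active means inhibition above a per-plate cutoff, the mean inhibition of test compounds on that plate plus 3 SD, cut at about 49% in these data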
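Material: CHO RD-HGA16 cells bearing hTAAR1; compound dosing: one-point dosing, 3 µM nominal final; schedule: dye loading 75 min at 37 °C, then 30 min room temperature; measured by: calcium fluorescence with Fluo-8; control set: vehicle and agonist controls; replication: n of 1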
OXTR potentiator: potentiators of human oxytocin receptor; hit rate 0.061% among 320,000; activation, % at 3 µM; AID 2445; P30559; CHO-OTR cells, Fluo-8 calcium fluorescence, potentiator mode; 0% = oxytocin EC15, 100% = EC100;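 active means activation above that plate's cutoff, the mean activation of tested compounds plus 3 SD, cut at about 6.6% in these data, passing the limit was not always enough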
Target sequence (P30559 whole entry, looked up): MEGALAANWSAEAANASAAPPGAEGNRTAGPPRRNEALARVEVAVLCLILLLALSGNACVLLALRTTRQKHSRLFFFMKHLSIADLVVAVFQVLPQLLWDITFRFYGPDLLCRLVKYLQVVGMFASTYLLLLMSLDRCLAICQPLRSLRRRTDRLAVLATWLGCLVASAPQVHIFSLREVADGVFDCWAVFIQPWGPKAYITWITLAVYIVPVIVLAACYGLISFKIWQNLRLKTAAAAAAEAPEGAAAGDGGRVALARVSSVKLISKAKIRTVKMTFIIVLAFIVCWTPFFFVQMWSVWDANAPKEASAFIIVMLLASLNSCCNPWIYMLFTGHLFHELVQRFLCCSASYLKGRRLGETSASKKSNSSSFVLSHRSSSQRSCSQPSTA
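Replication – single well per compound, singlicate · Assay system – CHO cell line stably expressing human OTR · Timing – 6 min pre-incubation, 100 s read · Measure – normalized max/min fluorescence ratio, % activation · Doses – 3.0 µM, one dose · Detection – Fluo-8 calcium dye fluorescence · Probe or stimulus – oxytocin near EC15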
TAAR1 ag: agonists of human TAAR1; Q96RJ0; CHO RD-HGA16 TAAR1, Fluo-8 calcium fluorescence; vehicle wells 0%, saturating PEA agonist 100%; activation, % at 3 µM; hit rate 0.99% among 360,000;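 active means activation above the mean activation of all test compounds in the run plus 3 SD, cut at about 38% in these data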
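test system = CHO RD-HGA16 cells carrying human TAAR1 plus Gα16 | schedule = 17-24 h seeding, 75 min 37 °C dye, 30 min RT | compound dosing = 3 µM single concentration | control set = DMSO and PEA EC100 | replicates = n 1 | signal = Fluo-8 fluorescence, 5 s baseline then 140 s kinetic read | measure = percent activation vs PEA EC100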
V1R ag counter: counter-screen for oxytocin receptor agonists: human V1a receptor agonists. P37288. CHO-V1R cells, Fluo-8 calcium fluorescence, agonist mode; 0% DMSO, 100% 3 nM vasopressin. hit rate 0.25% among 320,000. activation, % at 3 µM;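 active means activation above the mean activation of all tested compounds plus 3 SD, per screening run, cut at about 20% in these data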;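 further: signal is peak over basal fluorescence ratio across a 100 second FLIPR read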
OXTR ag: human OXTR agonism. P30559. CHO-OTR cells, Fluo-8 calcium fluorescence; normalized: DMSO 0%, oxytocin 100%. activation, % at 3 µM. hit rate 0.32% among 320,000. AID 2435;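 active means activation above the mean of all tested compounds plus 3 SD, cutoff set per screening run, cut at about 20% in these data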;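 further: peak over basal fluorescence ratio from a 100 s FLIPR kinetic read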
TAAR1 nonsel count: nonselective antagonism, TAAR1 counter-screen | AID 651780 | hit rate 77% among 2,400 | counterscreen cell line, calcium fluorescence, antagonist mode | shares compounds with TAAR1 antag | inhibition, % at 3 µM; in the data active means inhibition above about 22%;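 further: CHO-Ga16 host cells stimulated with ATP at an EC80 level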
TAAR1 ant conf: human TAAR1 antagonism, confirmed. TAAR1-expressing cells, fluorescence antagonist read-out. shares compounds with TAAR1 antag. hit rate 40% among 2,400. AID 651785. inhibition, % at 3 µM; in the data active means inhibition above about 49%;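 further: CHO-Ga16 host cells challenged with agonist PEA near its EC80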
Ga16 ag counter: counter-screen for TAAR1 antagonists: nonselective Ga16 agonists. shares compounds with TAAR1 antag. Ga16-expressing cells, calcium fluorescence, agonist counterscreen. activation, % at 3 µM. hit rate 18% among 2,400. AID 651953; in the data active means activation above about 12%
TAAR1 ag count: TAAR1 agonism, antagonist counter-screen; shares compounds with TAAR1 antag; hTAAR1 cell line, fluorescence activation, agonist mode; activation, % at 3 µM; hit rate 2% among 2,400; AID 651955; in the data active means activation above about 37%;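 further: CHO cells stably expressing TAAR1 with calcium dye readout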
Hits are given with their value; . = inactive; / = no result shown.

SMILES	TAAR1 antag	OXTR potentiator	TAAR1 ag	V1R ag counter	OXTR ag	TAAR1 nonsel count	TAAR1 ant conf	Ga16 ag counter	TAAR1 ag count
Cc1cc(C)cc(NC(=S)N(Cc2cccc(Br)c2)CC2CCC(C(=O)O)CC2)c1 (configuration not stated)	.	.	.	.	.	/	/	/	/
Cc1ccc(NC(=O)CSc2nnc3n2CCCCC3)cc1S(=O)(=O)N1CCOCC1	.	/	.	/	/	/	/	/	/
COc1cccc(C2C(C(=O)OC(C)C)=C(C)N=c3s/c(=C\c4ccc(C(=O)O)cc4)c(=O)n32)c1 (configuration not stated)	60	.	.	.	.	34	53	17	.
OC1(C#Cc2c(-c3ccsc3)sc3ccccc23)CCCCC1	.	/	.	/	/	/	/	/	/
Cc1cccc(COCC(CC(C)C)N2CCN(C(=O)c3ccc(C(C)(C)C)cc3)CCC2=O)c1 (configuration not stated)	71	.	.	.	.	32	57	.	.
O=C1c2ccccc2C(c2nnnn2Cc2ccccc2)N1CCc1ccccc1F (configuration not stated)	68	/	.	/	/	29	51	.	.
CC(C)COc1ccc(C(=O)NNC(=O)c2ccc(=O)[nH]c2)cc1	103	.	.	.	.	.	.	.	.
Cc1ccc(C(C)C)c(OCCNC(=O)c2ccccc2O)c1	58	.	.	.	.	.	.	.	.
Cc1ccc(Cl)cc1NC(=O)Nn1cnnc1	62.3	.	.	.	.	.	.	.	.
O=C(O)CCCCCN1C(=O)/C(=C\c2ccc(-c3ccc(Cl)cc3)o2)SC1=S	.	.	.	.	.	/	/	/	/
CN1CCN(C2=Cc3ccccc3Sc3cc(F)c(F)cc32)CC1	.	.	.	.	.	/	/	/	/
COc1ccc(NC(=O)CN(C)CC(=O)Nc2cccc(F)c2)cc1S(=O)(=O)N1CCCCC1	.	/	.	/	/	/	/	/	/
CCC(=O)Nc1cccc(-c2nnc(-c3cccc(NC(=O)CC)c3)o2)c1	56	.	.	.	.	22	.	.	.
Cc1nn(CCc2nn[nH]n2)c2nc(-c3ccc(Br)cc3)cc(C(F)(F)F)c12	71	.	.	.	.	.	.	.	.
O=C(COC(=O)c1cccc(O)c1)Nc1ccc(S(=O)(=O)N2CCOCC2)cc1	.	.	.	.	.	/	/	/	/
Cc1ccc2nc(NC(=O)CSCc3ccccc3)sc2c1	50	.	.	.	.	.	.	.	.
O=C1/C(=C\c2ccccc2)CN(C(=O)CCN2CCCCC2)C/C1=C/c1ccccc1	.	/	.	/	/	/	/	/	/
COC(=O)[C@]12C[C@H](CC(=O)N3CCOCC3)C(=O)N(Cc3ccc4c(c3)OCO4)C1=C[C@H](C(C)(C)C)O[C@@H]2C	.	/	.	/	/	/	/	/	/
CSc1ccc(CCNC(=O)CN2C(=O)c3cccnc3Oc3ccc(C)cc32)cc1	74.3	.	.	.	.	24.9	53.2	.	.
CCC(C)Sc1cccc(-c2nc3ccc(C)cn3c2NCc2ccccc2)c1 (configuration not stated)	90.6	.	.	.	.	44.8	76.0	.	.
CC(=O)c1cccc(NC(=O)c2cccc3c(-c4cccc(C(N)=O)c4)coc23)c1	85.4	/	.	/	/	41.5	56.2	12.7	.
O=C(Nc1nc(-c2cccs2)cs1)c1ccc(S(=O)(=O)N2CCCC2)cc1	.	.	.	.	.	/	/	/	/
O=C1c2ccccc2C(c2nnnn2Cc2ccccc2)N1CCc1ccc(O)cc1 (configuration not stated)	67	/	.	/	/	28	53	.	.
Cc1ccc(C(C(=O)NCc2ccc(F)cc2)N(Cc2ccco2)C(=O)c2snc(C(N)=O)c2N)o1 (configuration not stated)	63.2	.	.	.	.	31.2	61.6	.	.
COC(=O)C1(C)CCCC2(C)C3CCC(C(C)C)C(CO)C3C(CO)CC12 (configuration not stated)	82.0	/	.	/	/	32.2	55.0	13.9	.
SMILES	TAAR1 antag	OXTR potentiator	TAAR1 ag	V1R ag counter	OXTR ag	TAAR1 nonsel count	TAAR1 ant conf	Ga16 ag counter	TAAR1 ag count
Oc1[nH]c2ccccc2c1N=Nc1nc(Nc2ccccc2)nc(N2CCOCC2)n1	53	.	.	.	.	29	.	.	.
CC(C)(C)OC(=O)N1CCC[C@H]1C(=O)NCc1ccc(F)cc1F	.	/	.	/	/	/	/	/	/
COC(=O)C[C@H]1C=C[C@@H](NS(=O)(=O)c2ccccc2)[C@@H](CO)O1	.	/	.	/	/	/	/	/	/
Cc1cccc(CN2CCSCCS2(=O)=O)c1	.	/	.	/	/	/	/	/	/
COc1ccc(NC(=O)CC2C(=O)N(C)C(=S)N2CCc2ccccc2F)cc1 (configuration not stated)	57.2	.	.	.	.	36.6	55.8	12.0	.
COc1ccc(/C=C(\C#N)c2nc3ccc(C)cc3[nH]2)cc1Oc1ccc(C(F)(F)F)cc1[N+](=O)[O-]	.	.	.	.	.	/	/	/	/
NC(=O)CCc1c[nH]c2ccccc12	.	.	.	.	.	/	/	/	/
CCCCN(CCCC)C(=O)C1CC=CCC1C(=O)O (configuration not stated)	.	.	.	.	.	/	/	/	/
CN(C)c1ccc(C(C(=O)NCc2ccccc2)N(Cc2ccco2)C(=O)c2snc(C(N)=O)c2N)cc1 (configuration not stated)	71.1	.	.	.	.	27.4	57.6	.	.
Cc1cccc(-c2ccc3c(c2)C2CC3CCN2)c1 (configuration not stated)	.	/	.	/	/	/	/	/	/

From PubChem BioAssay
